In series [1] the test system is DU-145. Description: Cytotoxicity against human DU145 cells incubated for 2 hrs under normoxic condition measured after 72 hrs by Alamar blue assay. It is filed as functional, cell-based. The gist of the method: (§1)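 DU145 and PC-3 cells exposed 2 h under hypoxia (N2) or normoxia (air). IC50 determined. Mean ± SEM of two or more independent experiments, each in quintuplicate.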

In series [2] the test system is PC-3. The series is described as follows: Cytotoxicity against human PC3 cells incubated for 2 hrs under normoxic condition measured after 72 hrs by Alamar blue assay. The class given is functional, cell-based. The gist of the method:
as §1
A general note: Alamar Blue is a resazurin reagent that responds to reducing activity.

Series [3] deals with DU-145. Description: Cytotoxicity against human DU145 cells incubated for 2 hrs under hypoxic condition measured after 72 hrs by Alamar blue assay. The class given is functional, cell-based. The gist of the method: as §1
For series [4], the system named is PC-3. The series is described as follows: Selectivity index, ratio of IC50 for human PC3 cells under normoxic condition to IC50 for human PC3 cells under hypoxic condition. The class given is functional. Summed up: (§2)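 Hypoxia cytotoxicity ratio = IC50(air)/IC50(N2), from IC50 values after 2 h exposure of DU145 or PC-3 cells. Based on two or more independent experiments in quintuplicate.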

Series [5] deals with DU-145. The series is described as follows: Selectivity index, ratio of IC50 for human DU145 cells under normoxic condition to IC50 for human DU145 cells under hypoxic condition. It is filed as functional. Summed up: as §2
The subject of series [6] is PC-3. Description: Cytotoxicity against human PC3 cells incubated for 2 hrs under hypoxic condition measured after 72 hrs by Alamar blue assay. It is filed as functional, cell-based. The gist of the method:
as §1

Series [7] in a line: 1-octanol/phosphate buffered saline distribution coefficient, log D of the compound at 400000 cpm at pH 7.4 by gamma counting method. The class given is physicochemical.
The nature of series [8]: Drug uptake in human PC3 cells at 100000 cpm preincubated for 2 hrs measured up to 8 hrs under normoxic condition by gamma counting analysis. It is filed as ADME, cell-based. The settings on record: pc-3, 8 h.
The nature of series [9]: Drug uptake in human DU145 cells at 100000 cpm preincubated for 2 hrs measured up to 8 hrs under hypoxic condition by gamma counting analysis. It is filed as ADME, cell-based. The settings on record: du-145, 8 h.
Series [10] can be described thus: Drug uptake in human PC3 cells at 100000 cpm preincubated for 2 hrs measured up to 8 hrs under hypoxic condition by gamma counting analysis. The class given is ADME, cell-based. The settings on record: pc-3, 8 h.
The nature of series [11]: Drug uptake in human DU145 cells at 100000 cpm preincubated for 2 hrs measured up to 8 hrs under normoxic condition by gamma counting analysis. The class given is ADME, cell-based. The following applies: du-145, 8 h.

As a reminder, the IC50 is the midpoint of a concentration-inhibition curve. Take `Cn1c(COP(=O)(NCCBr)NCCBr)cnc1[N+](=O)[O-]` [EVOFOSFAMIDE]: the IC50 in the series on DU-145 [1] was found to be 842 µM; in the series with PC-3 [2], 687 µM; with DU-145 [3], 4.14 µM; in the series on PC-3 [6] it was 6.49 µM. The “Ratio IC50” value in the series with PC-3 [4] was 106; in the series on DU-145 [5] it was 203.
The logD is the decadic logarithm of the distribution of all forms, ionised or not, between an organic phase and buffer at a given pH. A lower logD goes with lower lipophilicity. As to `Cn1c(COP(=O)(N(CCBr)Cc2cn(Cc3ccccc3)nn2)N(CCBr)Cc2nnn(Cc3ccccc3)c2[125I])cnc1[N+](=O)[O-]` (stereo unspecified), the logD in [7] amounted to 0.55. Further, the Drug uptake in [8] is on record as 2%; in series [9] it was 4%; in series [10], 4%; in [11], 2%.

The values are drawn from ChEMBL document CHEMBL4130594 (ACS Med Chem Lett, 2017).
